Among the data in ChEMBL document CHEMBL1124943, “Alkylation of DNA by C-10 of 2,7-diaminomitosene” (1990) are viability and DNA single strand breaks values, retold here.

Format in all cases: functional
In assay [1] the test system is L1210. Kind of assay: Survival of L-1210 leukemia cells upon exposure to the compound for 1 hr at a concentration of 100ug/mL, measured in colony forming units. The settings on record: Mus musculus, L1210, 1 h; read-out: Survival.
Assay [2] relates to L1210. Kind of assay: Survival of L-1210 leukemia cells upon exposure to the compound for 1 hr at a concentration of 50ug/mL, measured in colony forming units. The settings on record: Mus musculus, L1210, 1 h; read-out: Survival.
For assay [3], the system named is Nucleic Acid. In words: Ability to […] breaks induced by ionozing radiation on exposure for 1 hr at a concentration of 10 ug/mL. A digest of the protocol:
(§1)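 Murine L-1210 cells were prelabelled with [2-14C]thymidine (2.0 μCi) for 4 doublings (48 h), then chased 24 h in unlabelled medium. They were exposed 1 h at 37 °C, washed twice at 4 °C, and 10^6 cells were lysed on PVC filters (SDS/glycine/EDTA, pH 10.0). Lysates were digested 1 h with proteinase K (0.5 mg/mL), then alkaline-eluted (pH 12.1) for 15 h. First-order elution rates were converted to rad equivalents against ionizing-radiation standards. Values are the mean of three determinations, or duplicates where marked.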

The subject of assay [4] is Nucleic Acid. In words: Ability to […] breaks induced by ionozing radiation on exposure for 1 hr at a concentration of 100 ug/mL. A digest of the protocol: as §1
The test system of assay [5] is Nucleic Acid. Kind of assay: Ability to […] breaks induced by ionozing radiation on exposure for 1 hr at a concentration of 50 ug/mL. The procedure, abridged:
as §1

Assay [6] concerns L1210. In words: Survival of L-1210 leukemia cells upon exposure to the compound for 1 hr at a concentration of 10ug/mL, measured in colony forming units. The settings on record: Mus musculus, L1210, 1 h; read-out: Survival.
The subject of assay [7] is Nucleic Acid. In words: Ability to […] breaks induced by ionozing radiation on exposure for 1 hr at a concentration of 250 ug/mL. The procedure, abridged:
as §1

Assay [8] relates to L1210. Kind of assay: Survival of L-1210 leukemia cells upon exposure to the compound for 1 hr at a concentration of 250ug/mL, measured in colony forming units. The settings on record: Mus musculus, L1210, 1 h; read-out: Survival.
In assay [9] the test system is L1210. In words: Survival of L-1210 leukemia cells upon exposure to the compound for 1 hr at a concentration of 500ug/mL, measured in colony forming units. The settings on record: Mus musculus, L1210, 1 h; read-out: Survival.
For assay [10], the system named is Nucleic Acid. In words: Ability to […] breaks induced by ionozing radiation on exposure for 1 hr at a concentration of 500 ug/mL. A digest of the protocol:
as §1

For assay [11], the system named is L1210. Kind of assay: Survival of L-1210 leukemia cells upon exposure to the compound for 1 hr at a concentration of 1ug/mL, measured in colony forming units. The settings on record: Mus musculus, L1210, 1 h; read-out: Survival.
[12] abbreviates: tested as the 18O-labelled form.

With `COS(C)(=O)=O` [METHANESULFONIC ACID METHYL ESTER], in the assay with L1210 [1], the viability at 100 µg/mL stood at 0.2%. Further, the viability at 50 µg/mL in the assay on L1210 [2] is 32%. Further, the DNA single strand breaks in the assay with Nucleic Acid [3] came out at 583 rad equiv; in the assay with Nucleic Acid [4] it was 2150 rad equiv; in the assay on Nucleic Acid [5], 935 rad equiv. Also, in the assay with L1210 [6], the viability at 10 µg/mL amounted to 100%.

For `CC1=C(N)C(=O)c2c(COC(N)=O)c3n(c2C1=O)CC(N)C3` (stereo not given), in the assay on L1210 [1], the viability at 100 µg/mL came out at 8%. In the assay with L1210 [2], the viability at 50 µg/mL was determined as 43%. The DNA single strand breaks is 0 rad equiv with Nucleic Acid [3]; 320 rad equiv in the assay with Nucleic Acid [4]; 470 rad equiv in the assay on Nucleic Acid [7]; 110 rad equiv in the assay on Nucleic Acid [5]; 535 rad equiv in the assay with Nucleic Acid [10]. Besides, the viability at 250 µg/mL in the assay on L1210 [8] was determined as 0.9%. Besides, the viability at 500 µg/mL with L1210 [9] stood at 0%. Besides, in the assay on L1210 [6], the viability at 10 µg/mL amounted to 100%.

`CC1=C(N)C(=O)c2c(COC(N)=O)c3n(c2C1=O)CC(N)C3[18OH]` (stereo not given): the viability at 100 µg/mL in the assay with L1210 [1] was 0%. The viability at 50 µg/mL in the assay on L1210 [2] worked out at 2%. Further, the viability at 1 µg/mL with L1210 [11] turned out to be 100%. Further, in the assay on L1210 [9], the viability at 500 µg/mL amounted to 0%. Also, the viability at 10 µg/mL in the assay with L1210 [6] was determined as 81%.

With `CC1=C(N)C(=O)c2c(COC(N)=O)c3n(c2C1=O)CC(N)C3O` (stereo not given), the DNA single strand breaks with Nucleic Acid [3] (setting [12]) was 0 rad equiv; in the assay on Nucleic Acid [4] (setting [12]), 50 rad equiv; with Nucleic Acid [5] (setting [12]) it was 0 rad equiv; in the assay on Nucleic Acid [10] (setting [12]), 395 rad equiv.
